Assay results reported in ChEMBL document CHEMBL1138325, “Design, synthesis, in vitro, and in vivo characterization of phenylpiperazines and pyridinylpiperazines as potent and selective antagonists of the melanocortin-4 receptor” (J Med Chem, 2007).
Blank lines part the entries; values can stand above or below the compound they belong to.

Tests used:
[1] = biological target: T1, Melanocortin receptor 4 (Homo sapiens, UniProt P32245); assay: Displacement of [125I]NDPMSH from human MC4R expressed in HEK293 cells; format: cell-based
T1 sequence (P32245 whole entry): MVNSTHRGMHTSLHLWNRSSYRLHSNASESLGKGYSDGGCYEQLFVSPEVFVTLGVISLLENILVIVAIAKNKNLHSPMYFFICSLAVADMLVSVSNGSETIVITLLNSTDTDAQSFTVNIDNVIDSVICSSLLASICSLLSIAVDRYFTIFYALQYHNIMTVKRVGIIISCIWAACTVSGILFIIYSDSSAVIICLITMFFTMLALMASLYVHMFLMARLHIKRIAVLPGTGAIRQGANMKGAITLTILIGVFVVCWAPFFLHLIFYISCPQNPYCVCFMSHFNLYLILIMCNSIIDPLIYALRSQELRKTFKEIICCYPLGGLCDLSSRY

[2] = Apparent permeability from apical to basolateral side of Caco-2 cells; format: ADME, cell-based; conditions: human
How it was run: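 Caco-2 monolayer permeability, with Papp measured in the apical-to-basolateral direction.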

[3] = AUC in CD1 mouse at 10 mg/kg, po; format: ADME, organism-based; design: dose 10 mg/kg, route oral; conditions: plasma
How it was run: (§1)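 CD-1 mice, three animals, dosed i.v. at 5 mg/kg and by oral gavage at 10 mg/kg. Plasma CL, Vd, t1/2, Cmax, Tmax, oral AUC and F% were derived. Brain concentrations and brain/plasma ratios at 1 and 4 h were taken from the i.v. dosing.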

[4] = biological target: T1, Melanocortin receptor 4; assay: Antagonist activity at human MC4R expressed in HEK293 cells assessed as inhibition of alpha-MSH-stimulated cAMP production; format: functional, cell-based
[5] = Distribution coefficient, log D by shake flask method; format: physicochemical; conditions: octanol/water
How it was run: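 LogD measured by the shake-flask method; described elsewhere in the paper as lipophilicity at pH 7.4.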

[6] = Ratio of drug level in brain to plasma in Sprague-Dawley rat at 10 mg/kg, po after 4 hrs; format: ADME, organism-based; design: dose 10 mg/kg, route oral; conditions: brain and plasma, read-out: BPR
How it was run: (§2)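 Sprague–Dawley rats, three animals per route; i.v. dose 5 mg/kg and oral 10 mg/kg. Brain concentrations and brain/plasma ratios taken from the oral dosing at 1 and 4 h post-dose.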

[7] = Ratio of drug level in brain to plasma in Sprague-Dawley rat at 10 mg/kg, po after 1 hr; format: ADME, organism-based; design: dose 10 mg/kg, route oral; conditions: brain and plasma, read-out: BPR; how it was run: as §2
[8] = Half life in Sprague-Dawley rat at 2.5 mg/kg, iv and 10 mg/kg, po; format: ADME, organism-based; conditions: in vivo
How it was run: (§3)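 Sprague–Dawley rats, three animals, dosed i.v. at 2.5 mg/kg and orally at 10 mg/kg. CL and t1/2 were derived from the plasma profile.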

[9] = Volume of distribution in Sprague-Dawley rat at 2.5 mg/kg, iv and 10 mg/kg, po; format: ADME, organism-based; conditions: in vivo
How it was run: (§4)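 Sprague–Dawley rats, three animals per route; i.v. given at 2.5 mg/kg and oral at 10 mg/kg; plasma PK parameters calculated from these dosings.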

[10] = AUC in Sprague-Dawley rat at 10 mg/kg, po; format: ADME, organism-based; design: dose 10 mg/kg, route oral; conditions: plasma
[11] = biological target: Melanocortin receptor 5 (Homo sapiens, UniProt P33032); assay: Displacement of [125I]NDPMSH from human MC5R expressed in HEK293 cells; format: cell-based
Melanocortin receptor 5, sequence (P33032 whole entry): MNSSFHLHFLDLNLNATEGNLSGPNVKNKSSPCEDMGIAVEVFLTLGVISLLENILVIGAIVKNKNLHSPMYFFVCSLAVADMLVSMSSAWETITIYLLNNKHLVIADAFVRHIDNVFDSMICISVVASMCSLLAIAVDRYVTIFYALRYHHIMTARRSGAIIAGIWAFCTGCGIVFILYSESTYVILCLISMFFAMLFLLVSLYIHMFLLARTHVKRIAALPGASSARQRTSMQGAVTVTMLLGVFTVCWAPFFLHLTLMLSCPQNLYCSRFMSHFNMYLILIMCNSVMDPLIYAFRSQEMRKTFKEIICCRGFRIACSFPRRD

[12] = Drug level in Sprague-Dawley rat brain at 10 mg/kg, po after 4 hrs; format: ADME, organism-based; design: dose 10 mg/kg, route oral; conditions: read-out: Drug uptake
[13] = Tmax in Sprague-Dawley rat at 2.5 mg/kg, iv and 10 mg/kg, po; format: ADME, organism-based; conditions: in vivo; how it was run: as §4
[14] = Clearance in Sprague-Dawley rat at 2.5 mg/kg, iv and 10 mg/kg, po; format: ADME, organism-based; conditions: in vivo; how it was run: as §3
[15] = biological target: Melanocortin receptor 3 (Homo sapiens, UniProt P41968); assay: Displacement of [125I]NDPMSH from human MC3R expressed in HEK293 cells; format: cell-based
Melanocortin receptor 3, sequence (P41968 whole entry): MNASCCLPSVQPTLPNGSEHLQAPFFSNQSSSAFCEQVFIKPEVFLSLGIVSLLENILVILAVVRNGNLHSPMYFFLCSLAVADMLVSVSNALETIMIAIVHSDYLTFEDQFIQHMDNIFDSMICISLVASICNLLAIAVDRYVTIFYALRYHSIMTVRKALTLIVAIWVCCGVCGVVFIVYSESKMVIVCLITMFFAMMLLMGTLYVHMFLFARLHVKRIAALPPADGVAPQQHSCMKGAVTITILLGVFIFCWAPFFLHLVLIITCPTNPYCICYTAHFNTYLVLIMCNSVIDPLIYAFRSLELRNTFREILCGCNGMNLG

[16] = Oral bioavailability in Sprague-Dawley rat at 10 mg/kg, po; format: ADME, organism-based; conditions: in vivo; how it was run: as §2
[17] = Drug level in Sprague-Dawley rat brain at 10 mg/kg, po after 1 hr; format: ADME, organism-based; design: dose 10 mg/kg, route oral; conditions: read-out: Drug uptake
[18] = biological target: T2, Melanocyte-stimulating hormone receptor (Homo sapiens, UniProt Q01726); assay: Displacement of [125I]NDPMSH from human MC1R expressed in HEK293 cells; format: cell-based
Target sequence in this assay (Q01726 whole entry): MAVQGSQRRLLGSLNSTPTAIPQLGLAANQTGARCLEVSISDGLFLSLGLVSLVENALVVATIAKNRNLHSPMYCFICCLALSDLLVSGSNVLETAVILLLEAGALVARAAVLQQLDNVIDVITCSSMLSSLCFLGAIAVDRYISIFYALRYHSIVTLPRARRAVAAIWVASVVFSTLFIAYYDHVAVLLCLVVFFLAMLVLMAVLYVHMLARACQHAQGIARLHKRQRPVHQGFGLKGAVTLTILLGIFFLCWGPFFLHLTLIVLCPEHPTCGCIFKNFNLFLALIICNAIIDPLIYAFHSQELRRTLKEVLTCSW

[19] = Cmax in Sprague-Dawley rat at 10 mg/kg, po; format: ADME, organism-based; design: dose 10 mg/kg, route oral; conditions: in vivo
[20] = Tmax in Sprague-Dawley rat at 5 mg/kg, iv and 10 mg/kg, po; format: ADME, organism-based; conditions: in vivo; how it was run: as §2
[21] = Clearance in Sprague-Dawley rat at 5 mg/kg, iv and 10 mg/kg, po; format: ADME, organism-based; conditions: in vivo
[22] = Half life in Sprague-Dawley rat at 5 mg/kg, iv and 10 mg/kg, po; format: ADME, organism-based; conditions: in vivo
[23] = biological target: T2, Melanocyte-stimulating hormone receptor; assay: Displacement of [125I]NDPMSH from human MC1R expressed in HEK293 cells at 10 uM; format: cell-based
Target sequence in this assay (Q01726 whole entry, looked up): as the sequence (Q01726 whole entry) above

[24] = Volume of distribution in Sprague-Dawley rat at 5 mg/kg, iv and 10 mg/kg, po; format: ADME, organism-based; conditions: in vivo; how it was run: as §2
[25] = Ratio of drug level in brain to plasma in CD1 mouse at 5 mg/kg, iv after 4 hrs; format: ADME, organism-based; design: dose 5 mg/kg, route intravenous; conditions: brain and plasma, read-out: BPR
[26] = Cmax in CD1 mouse at 10 mg/kg, po after 6 hrs; format: ADME, organism-based; design: dose 10 mg/kg, route oral; conditions: in vivo; how it was run: as §1
[27] = biological target: Growth hormone secretagogue receptor type 1 (Homo sapiens, UniProt Q92847); assay: Agonist activity at GHSR; format: functional
Growth hormone secretagogue receptor type 1, sequence (Q92847 whole entry): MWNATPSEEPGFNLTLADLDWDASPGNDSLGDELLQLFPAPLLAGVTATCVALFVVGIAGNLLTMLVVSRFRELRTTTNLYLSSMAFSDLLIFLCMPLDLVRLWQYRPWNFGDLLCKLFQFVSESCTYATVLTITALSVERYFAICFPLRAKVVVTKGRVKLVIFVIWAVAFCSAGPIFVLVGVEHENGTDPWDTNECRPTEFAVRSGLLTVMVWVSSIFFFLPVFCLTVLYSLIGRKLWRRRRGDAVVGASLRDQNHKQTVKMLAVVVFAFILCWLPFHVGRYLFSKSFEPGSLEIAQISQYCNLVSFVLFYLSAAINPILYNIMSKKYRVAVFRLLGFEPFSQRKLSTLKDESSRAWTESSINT

[28] = Clearance in CD1 mouse at 5 mg/kg, iv; format: ADME, organism-based; design: dose 5 mg/kg, route intravenous; conditions: in vivo; how it was run: as §1
[29] = Tmax in CD1 mouse at 10 mg/kg, po; format: ADME, organism-based; design: dose 10 mg/kg, route oral; conditions: in vivo
How it was run: (§5)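 CD-1 mice, three animals per route; single i.v. dose at 5 mg/kg and oral gavage at 10 mg/kg. Plasma PK parameters derived; brain concentrations and brain/plasma ratios taken from the i.v. dosing at 1 and 4 h.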

[30] = Volume of distribution in CD1 mouse at 5 mg/kg, iv; format: ADME, organism-based; design: dose 5 mg/kg, route intravenous; conditions: in vivo; how it was run: as §5
[31] = Drug level in CD1 mouse brain at 5 mg/kg, iv after 1 hr; format: ADME, organism-based; design: dose 5 mg/kg, route intravenous; conditions: read-out: Drug uptake; how it was run: as §1
[32] = Bioavailability in CD1 mouse at 10 mg/kg, po; format: ADME, organism-based; conditions: in vivo; how it was run: as §1
[33] = Drug level in CD1 mouse brain at 5 mg/kg, iv after 4 hrs; format: ADME, organism-based; design: dose 5 mg/kg, route intravenous; conditions: read-out: Drug uptake; how it was run: as §1
[34] = Half life in CD1 mouse at 5 mg/kg, iv; format: ADME, organism-based; design: dose 5 mg/kg, route intravenous; conditions: in vivo; how it was run: as §1
[35] = Ratio of drug level in brain to plasma in CD1 mouse at 5 mg/kg, iv after 1 hr; format: ADME, organism-based; design: dose 5 mg/kg, route intravenous; conditions: brain and plasma, read-out: BPR

Ki [1]: 890 nM
Structure (SMILES): CC(C)C[C@H](N)c1cccnc1N1CCN(C(=O)CCc2ccc(Cl)cc2Cl)CC1

Ki [1]: 75 nM
Structure (SMILES): CC(C)C[C@H](N)c1cc(C(F)(F)F)ccc1N1CCN(C(=O)CCc2ccc(Cl)cc2Cl)CC1

Kp at 4 h [6]: 0.2
Kp at 1 h [7]: 0.2
half-life [8]: 3.3 h
Vd [9]: 18.6 L/kg
AUC [10]: 517 ng·h/mL
Ki [11]: 1200 nM
concentration at 4 h [12]: 29 ng/g
Tmax [13]: 2 h
clearance [14]: 64.9 mL/min/kg
Ki [15]: 3300 nM
bioavailability [16]: 19.6%
concentration at 1 h [17]: 15 ng/g
Ki [18]: 6400 nM
Ki [1]: 2.5 nM
Cmax [19]: 60 ng/mL
logD [5]: 3.3
IC50 [4]: 49 nM
Structure (SMILES): Cc1ccc([C@@H](CC(C)C)NC(=O)CCN(C)C)c(N2CCN(C(=O)[C@H](C)Cc3ccc(Cl)cc3Cl)CC2)n1

AUC [3]: 687 ng·h/mL
Activity [23]: 18%
Structure (SMILES): CC(C)C[C@H](NC(=O)CN)c1cc(C(F)(F)F)ccc1N1CCN(C(=O)CCc2ccc(Cl)cc2Cl)CC1

Kp at 4 h [25]: 0.23
Papp A→B [2]: 2 ×10⁻⁶ cm/s
Cmax [26]: 552 ng/mL
Intrinsic activity [27]: 107%
Structure (SMILES): CC(C)C[C@H](NCCN)c1cccc(F)c1N1CCN(C(=O)[C@@H](Cc2ccc(Cl)cc2Cl)N2CCCC2=O)CC1

Kp at 4 h [25]: 0.15
clearance [28]: 37.4 mL/min/kg
AUC [3]: 551 ng·h/mL
Tmax [29]: 0.5 h
Vd [30]: 16.8 L/kg
Cmax [26]: 288 ng/mL
concentration at 1 h [31]: 35 ng/g
bioavailability [32]: 12.6%
concentration at 4 h [33]: 14 ng/g
half-life [34]: 5.2 h
Ki [1]: 6 nM
Kp at 1 h [35]: 0.07
Structure (SMILES): CC(C)C[C@@H](NC(=O)CN)c1cccnc1N1CCN(C(=O)[C@H](C)Cc2ccc(Cl)cc2Cl)CC1

More lines, now with the values behind:

Structure (SMILES): CC(C)C[C@@H](N)c1cccnc1N1CCN(C(=O)CCc2ccc(Cl)cc2Cl)CC1
Ki [1]: 260 nM

Structure (SMILES): Cc1ccc(N2CCN(C(=O)[C@H](C)Cc3ccc(Cl)cc3)CC2)c([C@@H](N)CC(C)C)c1
Papp A→B [2]: 1.8 ×10⁻⁶ cm/s
AUC [3]: 1760 ng·h/mL
IC50 [4]: 570 nM

Structure (SMILES): COc1cc(Cl)ccc1CC(C)C(=O)N1CCN(c2ccc(C(F)(F)F)cc2[C@@H](N)CC(C)C)CC1 (stereo not given in full)
AUC [3]: 249 ng·h/mL
logD [5]: 4.5

Structure (SMILES): Cc1ccc([C@H](N)CC(C)C)c(N2CCN(C(=O)[C@H](C)Cc3ccc(Cl)cc3Cl)CC2)n1
Ki [1]: 44 nM

Structure (SMILES): CC(C)C[C@H](NC(=O)CN)c1cccnc1N1CCN(C(=O)[C@H](C)Cc2ccc(Cl)cc2Cl)CC1
Ki [1]: 39 nM

Structure (SMILES): Cc1ccc(N2CCN(C(=O)[C@H](C)Cc3ccc(Cl)cc3)CC2)c([C@H](CC(C)C)NC(=O)CCN(C)C)c1
Kp at 4 h [6]: 0.3
Tmax [20]: 5.3 h
Kp at 1 h [7]: 0.2
AUC [10]: 2360 ng·h/mL
Ki [11]: 710 nM
concentration at 4 h [12]: 36 ng/g
clearance [21]: 15 mL/min/kg
half-life [22]: 3.1 h
Activity [23]: 34%
Ki [15]: 2800 nM
bioavailability [16]: 19%
concentration at 1 h [17]: 12 ng/g
Vd [24]: 4.1 L/kg
Ki [1]: 3.7 nM
Cmax [19]: 196 ng/mL
logD [5]: 2.4
IC50 [4]: 160 nM

Structure (SMILES): CC(C)C[C@@H](N)c1cccnc1N1CCN(C(=O)C(C)Cc2ccc(Cl)cc2Cl)CC1 (stereo not given in full)
Ki [1]: 36 nM

Structure (SMILES): Cc1ccc(N2CCN(C(=O)[C@@H](Cc3ccc(Cl)cc3Cl)N3CCCC3=O)CC2)c([C@H](CC(C)C)NC(=O)CCN(C)C)c1
Kp at 4 h [6]: 0.3
Tmax [20]: 4 h
Kp at 1 h [7]: 0.2
AUC [10]: 393 ng·h/mL
concentration at 4 h [12]: 15 ng/g
clearance [21]: 38.7 mL/min/kg
half-life [22]: 2.6 h
bioavailability [16]: 8.7%
concentration at 1 h [17]: 1.5 ng/g
Vd [24]: 8.8 L/kg
Cmax [19]: 40 ng/mL
logD [5]: 3.9
